Results: ChEMBL document CHEMBL3244187, “Structure--activity relationships in cephalosporins prepared from penicillins. 2. Analogues of cephalexin substituted in the 3-methyl group” (J Med Chem, 1977)
In brackets after ≈: the same amount, converted by molar mass.

Key:
Klebsiella aerogenes = experiment: Antibacterial activity against Klebsiella aerogenes after 18 hrs by serial dilution method; assay type: functional
Summary of the method: (§1)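 MICs by serial dilution on nutrient agar. Inoculum 0.001 mL of undiluted overnight broth culture. Plates incubated at 37 °C for 18 h before reading.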

Staphylococcus aureus [1] = experiment: Antibacterial activity against beta-lactamase producing benzylpenicillin-resistant Staphylococcus aureus Russell after 18 hrs by serial dilution method; assay type: functional
Summary of the method: (§2)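 MICs by serial dilution on nutrient agar. Inoculum 0.001 mL of undiluted overnight broth culture. Plates incubated 18 h at 37 °C before reading. The S. aureus Russell strain produces β-lactamase and resists benzylpenicillin.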

Proteus mirabilis = experiment: Antibacterial activity against Proteus mirabilis after 18 hrs by serial dilution method; assay type: functional; summary of the method: as §1
Staphylococcus aureus [2] = experiment: Antibacterial activity against Staphylococcus aureus Oxford after 18 hrs by serial dilution method; assay type: functional; summary of the method: as §1
Salmonella typhi = experiment: Antibacterial activity against Salmonella typhi after 18 hrs by serial dilution method; assay type: functional, Salmonella enterica subsp. enterica serovar Typhi; conditions: Salmonella enterica; summary of the method: as §2
Escherichia coli = experiment: Antibacterial activity against Escherichia coli after 18 hrs by serial dilution method; assay type: functional; summary of the method: as §1
Shigella sonnei = experiment: Antibacterial activity against Shigella sonnei after 18 hrs by serial dilution method; assay type: functional; summary of the method: as §1
[3] = Drug level in mouse blood at 50 mg/kg, po after 30 mins by microbiological assay; assay type: ADME, organism-based; design: dose 50 mg/kg, route oral; conditions: read-out: Drug uptake
Summary of the method: (§3)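 Mice given a single 50 mg/kg dose by the route in the line. Groups of five killed at each time point and blood taken from the cut axilla, heparinized and stored at 4 °C. Blood assayed the same day by large-plate microbiological assay with Sarcina lutea NCTC 8340, overnight at 30 °C. Standards made in mouse blood, with pH 7.2 phosphate-buffered saline as diluent.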

[4] = Drug level in mouse blood at 50 mg/kg, po after 10 mins by microbiological assay; assay type: ADME, organism-based; design: dose 50 mg/kg, route oral; conditions: read-out: Drug uptake; summary of the method: as §3
[5] = Drug level in mouse blood at 50 mg/kg, po after 20 mins by microbiological assay; assay type: ADME, organism-based; design: dose 50 mg/kg, route oral; conditions: read-out: Drug uptake; summary of the method: as §3
[6] = Drug level in mouse blood at 50 mg/kg, po after 1 hr by microbiological assay; assay type: ADME, organism-based; design: dose 50 mg/kg, route oral; conditions: read-out: Drug uptake; summary of the method: as §3
[7] = Drug level in mouse blood at 50 mg/kg, po after 2 hrs by microbiological assay; assay type: ADME, organism-based; design: dose 50 mg/kg, route oral; conditions: read-out: Drug uptake; summary of the method: as §3
[8] = Drug level in mouse blood at 50 mg/kg, po after 4 hrs by microbiological assay; assay type: ADME, organism-based; design: dose 50 mg/kg, route oral; conditions: read-out: Drug uptake; summary of the method: as §3
[9] = Drug level in mouse blood at 50 mg/kg, sc after 10 mins by microbiological assay; assay type: ADME, organism-based; design: dose 50 mg/kg, route subcutaneous; conditions: read-out: Drug uptake; summary of the method: as §3
[10] = Drug level in mouse blood at 50 mg/kg, sc after 30 mins by microbiological assay; assay type: ADME, organism-based; design: dose 50 mg/kg, route subcutaneous; conditions: read-out: Drug uptake; summary of the method: as §3
[11] = Drug level in mouse blood at 50 mg/kg, sc after 20 mins by microbiological assay; assay type: ADME, organism-based; design: dose 50 mg/kg, route subcutaneous; conditions: read-out: Drug uptake; summary of the method: as §3
[12] = Drug level in mouse blood at 50 mg/kg, sc after 1 hr by microbiological assay; assay type: ADME, organism-based; design: dose 50 mg/kg, route subcutaneous; conditions: read-out: Drug uptake; summary of the method: as §3
[13] = Drug level in mouse blood at 50 mg/kg, sc after 2 hrs by microbiological assay; assay type: ADME, organism-based; design: dose 50 mg/kg, route subcutaneous; conditions: read-out: Drug uptake; summary of the method: as §3
[14] = Drug level in mouse blood at 50 mg/kg, sc after 4 hrs by microbiological assay; assay type: ADME, organism-based; design: dose 50 mg/kg, route subcutaneous; conditions: read-out: Drug uptake; summary of the method: as §3
[15] = Drug level in mouse blood at 50 mg/kg, iv after 2 hrs by microbiological assay; assay type: ADME, organism-based; design: dose 50 mg/kg, route intravenous; conditions: read-out: Drug uptake; summary of the method: as §3
[16] = Drug level in mouse blood at 50 mg/kg, iv after 30 mins by microbiological assay; assay type: ADME, organism-based; design: dose 50 mg/kg, route intravenous; conditions: read-out: Drug uptake; summary of the method: as §3
[17] = Drug level in mouse blood at 50 mg/kg, iv after 1 hr by microbiological assay; assay type: ADME, organism-based; design: dose 50 mg/kg, route intravenous; conditions: read-out: Drug uptake; summary of the method: as §3
[18] = Drug level in mouse blood at 50 mg/kg, iv after 4 hrs by microbiological assay; assay type: ADME, organism-based; design: dose 50 mg/kg, route intravenous; conditions: read-out: Drug uptake; summary of the method: as §3
[19] = Drug level in mouse blood at 50 mg/kg, iv after 20 mins by microbiological assay; assay type: ADME, organism-based; design: dose 50 mg/kg, route intravenous; conditions: read-out: Drug uptake; summary of the method: as §3
[20] = Drug level in mouse blood at 50 mg/kg, iv after 10 mins by microbiological assay; assay type: ADME, organism-based; design: dose 50 mg/kg, route intravenous; conditions: read-out: Drug uptake; summary of the method: as §3

Row | SMILES | MIC (Klebsiella aerogenes) | MIC (Staphylococcus aureus [1]) | MIC (Proteus mirabilis) | MIC (Staphylococcus aureus [2]) | MIC (Salmonella typhi) | MIC (Escherichia coli) | MIC (Shigella sonnei) | concentration at 0.5 h [3] | concentration at 10 min [4] | concentration at 20 min [5] | concentration at 1 h [6] | concentration at 2 h [7] | concentration at 4 h [8] | concentration at 10 min [9] | concentration at 0.5 h [10] | concentration at 20 min [11] | concentration at 1 h [12] | concentration at 2 h [13] | concentration at 4 h [14] | further results
1 | CC(=O)OCCC1=C(C(=O)O)N2C(=O)[C@@H](NC(=O)[C@H](N)c3ccccc3)[C@H]2SC1 | 25 µg/mL (≈ 59.6 µM) | 10 µg/mL (≈ 23.8 µM) | > 50 µg/mL | 0.5 µg/mL (≈ 1.19 µM) | 25 µg/mL (≈ 59.6 µM) | > 50 µg/mL | 50 µg/mL (≈ 119 µM) |  |  |  |  |  |  |  |  |  |  |  |  | 
2 | Cn1cccc1CC1=C(C(=O)O)N2C(=O)[C@@H](NC(=O)[C@H](N)c3ccccc3)[C@H]2SC1 | 500 µg/mL (≈ 1170 µM) | 50 µg/mL (≈ 117 µM) | 500 µg/mL (≈ 1170 µM) | 1.25 µg/mL (≈ 2.93 µM) | 50 µg/mL (≈ 117 µM) | 500 µg/mL (≈ 1170 µM) | 500 µg/mL (≈ 1170 µM) |  |  |  |  |  |  |  |  |  |  |  |  | 
3 | N[C@@H](C(=O)N[C@@H]1C(=O)N2C(C(=O)O)=C(Cc3ccccc3)CS[C@H]12)c1ccccc1 | 25 µg/mL (≈ 59 µM) | 2.5 µg/mL (≈ 5.9 µM) | 50 µg/mL (≈ 118 µM) | 0.1 µg/mL (≈ 0.236 µM) | 25 µg/mL (≈ 59 µM) | 25 µg/mL (≈ 59 µM) | 25 µg/mL (≈ 59 µM) | 210 ng/mL | 110 ng/mL | 180 ng/mL | 190 ng/mL | 340 ng/mL | 150 ng/mL |  |  |  |  |  |  | 
4 | Cc1ccncc1CC1=C(C(=O)O)N2C(=O)[C@@H](NC(=O)[C@H](N)c3ccccc3)[C@H]2SC1 | 12.5 µg/mL (≈ 28.5 µM) | 12.5 µg/mL (≈ 28.5 µM) | 25 µg/mL (≈ 57 µM) | 0.12 µg/mL (≈ 0.274 µM) | 5 µg/mL (≈ 11.4 µM) | 12.5 µg/mL (≈ 28.5 µM) | 12.5 µg/mL (≈ 28.5 µM) |  |  |  |  |  |  |  |  |  |  |  |  | 
5 | N[C@@H](C(=O)N[C@@H]1C(=O)N2C(C(=O)O)=C(Cc3cncc(C(=O)O)c3)CS[C@H]12)c1ccccc1 | 1.25 µg/mL (≈ 2.67 µM) | 12.5 µg/mL (≈ 26.7 µM) | 1.25 µg/mL (≈ 2.67 µM) | 1.25 µg/mL (≈ 2.67 µM) | 2.5 µg/mL (≈ 5.34 µM) | 12.5 µg/mL (≈ 26.7 µM) | 12.5 µg/mL (≈ 26.7 µM) | 1700 ng/mL | 550 ng/mL | 850 ng/mL | 1500 ng/mL | 600 ng/mL | < 400 ng/mL | 70400 ng/mL | 35800 ng/mL | 54000 ng/mL | 12200 ng/mL | 2000 ng/mL | < 400 ng/mL | 
6 | O=C(Cc1cccs1)N[C@@H]1C(=O)N2C(C(=O)[O-])=C(C[n+]3ccccc3)CS[C@H]12 [CEPHALORIDINE] |  |  |  |  |  |  |  |  |  |  |  |  |  | 32800 ng/mL | 18500 ng/mL | 24400 ng/mL | 5600 ng/mL | 710 ng/mL | < 200 ng/mL | concentration at 2 h [15]: 320 ng/mL; concentration at 0.5 h [16]: 14300 ng/mL; concentration at 1 h [17]: 2900 ng/mL; concentration at 4 h [18]: < 50 ng/mL; concentration at 20 min [19]: 23200 ng/mL; concentration at 10 min [20]: 48800 ng/mL
7 | N[C@@H](C(=O)N[C@@H]1C(=O)N2C(C(=O)O)=C(Cc3ccccc3C(=O)O)CS[C@H]12)c1ccccc1 |  | 12.5 µg/mL (≈ 26.7 µM) |  |  | 50 µg/mL (≈ 107 µM) |  | 12.5 µg/mL (≈ 26.7 µM) | 2400 ng/mL | 1100 ng/mL | 1400 ng/mL | 3200 ng/mL | 2800 ng/mL | 3200 ng/mL | 63200 ng/mL | 58000 ng/mL | 66000 ng/mL | 49200 ng/mL | 40600 ng/mL | 31200 ng/mL | concentration at 2 h [15]: 29100 ng/mL; concentration at 0.5 h [16]: 75400 ng/mL; concentration at 1 h [17]: 64400 ng/mL; concentration at 4 h [18]: 18100 ng/mL; concentration at 20 min [19]: 83600 ng/mL; concentration at 10 min [20]: 102000 ng/mL
